Screening results: PubChem BioAssay, several laboratories
Only some compounds are listed: those with a hit (about 1.9% of all), similar ones and a draw of the others.
Arrestin-AP2 inh: inhibitors of human beta-arrestin and AP2 interaction. hit rate 0.31% among 340,000. inhibition, % at 10 µM. AID 504490. FITC-arrestin peptide / GST-AP2 beads, flow cytometry; AP2 beta2 appendage carries R879A mutation;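 active = inhibition above a set limit, near 3 SD of compounds lacking own fluorescence, cut at about 54% in these data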;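 note: plate controls were DMSO wells for no effect and 5 µM unlabelled arrestin peptide for full effect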
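System: GST-AP2 R879A bound to glutathione beads, E. coli-expressed. Also added: 50 nM FITC-arrestin peptide. Schedule: compound with beads 12 min RT, then probe 1 h RT. Signal: bead flow cytometry, FITC channel. Read-out basis: percent response.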
proCasp7 act: counter-screen for procaspase-3 activators: activators of human procaspase-7; P55210; recombinant procaspase-7, Ac-DEVD-pNA absorbance 405 nm; D23A/D198A/D206A triple mutant, cannot self-cleave; scale: DMSO 0, 5 µM enzyme 100; activation, % at 8.5 µM; hit rate 0.093% among 330,000; AID 463210;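 active = percent activation above the screen-wide mean plus 3 SD, cut at about 25% in these data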
Target sequence (P55210 whole entry D23A/D198A/D206A): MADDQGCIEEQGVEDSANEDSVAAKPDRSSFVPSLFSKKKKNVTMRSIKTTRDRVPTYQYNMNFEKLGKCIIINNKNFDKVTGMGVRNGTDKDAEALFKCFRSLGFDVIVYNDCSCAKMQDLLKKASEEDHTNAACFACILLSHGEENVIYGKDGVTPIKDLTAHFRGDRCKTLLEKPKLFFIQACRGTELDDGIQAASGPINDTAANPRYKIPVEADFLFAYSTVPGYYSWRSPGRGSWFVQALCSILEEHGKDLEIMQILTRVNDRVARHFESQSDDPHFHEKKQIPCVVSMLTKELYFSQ
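System: Procaspase-7 triple mutant (PC-7 D3A); measure: % activation from two-timepoint absorbance difference, scaled to controls; times: 1 h compound preincubation, 2 h substrate cleavage, 25 °C; also added: Ac-DEVD-pNA substrate, 400 µM as added; measured by: Epi-absorbance of released pNA at 405 nm, two timepoints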
PLCb3 inh: blocks human PLC-beta3 enzyme activity; Purified PLC-beta3, fluorogenic substrate, fluorescence; inhibition, % at 12.2 µM; hit rate 0.18% among 370,000; AID 720704; in the data active = inhibition above about 11%;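 note: 0% = median of compound wells on plate and 100% = full blocker control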
PLCg1 inh: PLC-gamma1 (human) inhibition, primary screen. P19174. purified PLC-gamma1, fluorogenic substrate, fluorescence. inhibition, % at 12.2 µM. hit rate 0.84% among 370,000; in the data active = inhibition above about 9.5%
HGIII-sPLA2 inh: Inhibits HGIII-sPLA2 liposome hydrolysis, primary screen. Q9NZ20. QFRET BODIPY PC-A2 liposome hydrolysis, fluorescence. inhibition, % at 12.2 µM. hit rate 0.56% among 370,000;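 active = inhibition above mean plus 3 SD of compounds lying within the high and low control bounds, cut at about 19% in these data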;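 note: 0% = median of test compound wells and 100% = no enzyme DMSO wells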
proCasp3 act: procaspase-3 (human) activation. AID 463141. activation, % at 8.5 µM. hit rate 0.11% among 330,000. recombinant procaspase-3 D3A, Ac-DEVD-pNA absorbance 405 nm;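 active = activation above the mean of all tested compounds plus 3 SD, cut at about 21% in these data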;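 note: 0% = DMSO alone and 100% = DMSO wells spiked with extra 5 µM PC-3 D3A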
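Technique: 405 nm absorbance of p-nitroaniline, reads at 0 and 120 min; Test system: Procaspase-3 D3A mutant; Incubation: 1 h enzyme-compound preincubation, then 2 h substrate reaction, 25 °C; Repeats: singlicate, each compound tested once; Benchmarks: low control DMSO wells, high control DMSO plus 5 µM PC-3 D3A.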
sPLA2 confirm: human GIII-sPLA2 inhibition, confirmation. shares compounds with HGIII-sPLA2 inh. recombinant hGIII-sPLA2, BODIPY PC-A2 QFRET fluorescence. inhibition, % at 12.2 µM. hit rate 34% among 2,000. AID 743280;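 active = mean inhibition across triplicates above the hit cutoff set in the earlier primary screen, cut at about 19% in these data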;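 note: 0% = enzyme with DMSO and 100% = DMSO wells lacking enzyme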
BODIPY interf: optically interferes with 535nm fluorescence in sPLA2 counter-screen; shares compounds with HGIII-sPLA2 inh; BODIPY FL product fluorescence interference, QFRET; inhibition, % at 12.2 µM; hit rate 8.5% among 2,000;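 active = average inhibition above the solvent-only control mean plus 3 SD, cut at about 6% in these data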;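 note: 0% = DMSO with substrate plus product and 100% = DMSO with substrate alone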
535nm interf DR: 535nm optical interference dose response, HGIII-sPLA2 counter-screen. shares compounds with HGIII-sPLA2 inh. AID 743455. BODIPY FL product fluorescence interference, cell-free. IC50, µM. 240 tested, under 10 active;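 active = IC50 at or below 10 µM; inactive = IC50 above 10 µM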
Starred values were filed as active, the others as inactive; i = inactive; nt = no result given.

SMILES	Arrestin-AP2 inh	proCasp7 act	PLCb3 inh	PLCg1 inh	HGIII-sPLA2 inh	proCasp3 act	sPLA2 confirm	BODIPY interf	others
CCN(CC)c1ccc(NC(=O)c2cc3c(C)nn(-c4ccccc4)c3s2)cc1	nt	nt	-49	-37	-1	nt	nt	nt
COc1ccc(C(=O)NNC(=O)c2cccc(S(=O)(=O)N3CCOCC3)c2)cc1	4	13	-1	3	1	2	nt	nt
O=C(NNC(=S)Nc1ccc(F)cc1)C1[C@H]2CCCC[C@@H]12 (stereo not given in full)	-2	-2	-1	1	25*	1	22*	3
O=C(OCC#CCSc1nnc(-c2ccc3ccccc3c2)o1)c1cccs1	nt	nt	-1	-1	-20	nt	nt	nt
C[C@@H]1CCCCO[C@@H](CN(C)Cc2ccccc2)[C@@H](C)CN([C@H](C)CO)C(=O)c2cc(N(C)C)ccc2O1	nt	nt	-30	-19	24*	nt	10	-18
CCn1c(-c2cccn(Cc3ccc(Cl)cc3Cl)c2=O)n[nH]c1=S	0	-12	-18	-9	21*	-3	33*	-2	535nm interf DR=>122
Cc1c(C(c2cccc([N+](=O)[O-])c2O)c2c(C)n(C)n(-c3ccccc3)c2=O)c(=O)n(-c2ccccc2)n1C	3	-4	3	2	2	2	nt	nt
CCCNC(=O)c1ccc2c(=O)c(O)c(-c3ccc(Cl)c([N+](=O)[O-])c3)[nH]c2c1	21	-3	-30	-23	20*	9	-8	-1
Oc1ccc(Nc2nc(-c3cccs3)cs2)cc1	2	-20	-31	-21	23*	-6	23*	9.7*
CC12CCC(=O)N1C(C(=O)OCC(=O)Nc1sccc1C#N)CS2 (stereo not given)	-6	-6	-8	-5	-1	3	nt	nt
O=S(=O)(c1ccc(Cl)s1)N1CCC(c2nc3ccccc3o2)CC1	nt	nt	-1	0	1	nt	nt	nt
CCOC(=O)c1cnn(-c2ccccc2)c1NC(=O)CN1CCCCC1	-11	4	-7	4	21*	9	-1	-7
O=S(=O)(O)c1cc(O)c(N=Nc2ccc(O)cc2O)c2ccccc12	12	nt	-5	2	23*	nt	19	4
O=C(CN1C(=O)S/C(=C/c2ccc(N3CCOCC3)cc2)C1=O)N1CCOCC1	3	-20	-11	-44	22*	-3	-6	-12
CSC1=NCCCN1C(=O)c1c(-c2ccccc2Cl)noc1C	22	5	-2	1	22*	5	-2	-6
C=CCn1c(=S)[nH]c2nc3c(cc2c1=O)CCCC3	10	0	-3	7	23*	-2	12	-1
CCC(=O)Nc1ccc(C(=O)NNC(=O)c2ccc(C)cc2)cc1	-6	6	5	5	6	1	nt	nt
COc1ccc(S[C@]2(C(=O)N3CCN(c4ncccn4)CC3)CC(=O)N(c3ccc4ccccc4c3)[C@@H]2c2ccc(OC)cc2)cc1	nt	nt	-1	1	-1	nt	nt	nt
O=C(/C=C/c1cccs1)NC(=S)NNC(=O)Cc1cccs1	12	-2	-44	-37	29*	3	39*	-7	535nm interf DR=>122
O=c1oc2ccccc2cc1-c1csc(NN=C2CCCC2)n1	-6	-1	-267	-218	20*	-8	7	-3
Cc1cc(C)c2nc(NNC(=O)c3ccc(S(=O)(=O)N4CCCC(C)C4)cc3)sc2c1 (stereo not given)	1	-24	-317	-259	36*	-22	46*	6.5*
Cc1ccc(-n2c(=S)[nH]c3c(oc4ccccc43)c2=O)cc1	-8	4	-2	1	25*	-10	5	-3
